Measured values reported in ChEMBL document CHEMBL1143334, “Peri-substituted hexahydro-indolones as novel, potent and selective human EP3 receptor antagonists” (Bioorg Med Chem Lett, 2009).
The source made the active and inactive calls. The calls are words filed in the database; no cut-off is given here.

How the values were obtained:
[1] = Metabolic stability in rat liver microsomes after 30 mins; assay type: ADME, Microsome; details: read-out: Stability
How it was run: (§1)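 Compound was incubated 30 min with liver microsomes from each species. Percent parent remaining was measured by LC/MS/MS.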

[2] = biological target: T1, Prostaglandin E2 receptor EP3 subtype (Homo sapiens, UniProt P43115); test: Antagonist activity at human EP3 receptor expressed in CHO-K1 cells assessed as reversal of inhibition of forskolin-induced cAMP production; assay type: functional, cell-based
T1 sequence (P43115 whole entry): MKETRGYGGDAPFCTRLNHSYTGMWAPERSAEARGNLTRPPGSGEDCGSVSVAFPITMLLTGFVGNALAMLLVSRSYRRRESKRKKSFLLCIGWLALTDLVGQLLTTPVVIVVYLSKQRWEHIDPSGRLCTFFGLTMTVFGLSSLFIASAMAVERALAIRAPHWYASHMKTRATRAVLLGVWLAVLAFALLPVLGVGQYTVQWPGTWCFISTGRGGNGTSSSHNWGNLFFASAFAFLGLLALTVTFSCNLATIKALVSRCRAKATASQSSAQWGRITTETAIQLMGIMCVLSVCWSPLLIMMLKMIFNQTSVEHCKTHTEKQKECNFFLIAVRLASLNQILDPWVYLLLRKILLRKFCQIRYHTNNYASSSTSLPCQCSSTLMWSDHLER
How it was run: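 CHO-K1 cells stably expressing human EP3 were exposed to increasing test compound concentrations for 10 min at 37 °C, with 5 μM forskolin plus 5 nM PGE2 present. Read-out was the block of PGE2's inhibition of the forskolin-induced cAMP rise, giving IC50.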

Homo sapiens [3] = organism: Homo sapiens; test: Selectivity of human EP1 receptor over human EP3 receptor
Homo sapiens [4] = organism: Homo sapiens; test: Selectivity of human EP4 receptor over human EP3 receptor
[5] = biological target: T2, Prostaglandin E2 receptor EP1 subtype (Homo sapiens) (UniProt P34995); test: Binding affinity to human EP1 receptor at 20 uM by radioligand binding assay
T2 sequence (whole entry): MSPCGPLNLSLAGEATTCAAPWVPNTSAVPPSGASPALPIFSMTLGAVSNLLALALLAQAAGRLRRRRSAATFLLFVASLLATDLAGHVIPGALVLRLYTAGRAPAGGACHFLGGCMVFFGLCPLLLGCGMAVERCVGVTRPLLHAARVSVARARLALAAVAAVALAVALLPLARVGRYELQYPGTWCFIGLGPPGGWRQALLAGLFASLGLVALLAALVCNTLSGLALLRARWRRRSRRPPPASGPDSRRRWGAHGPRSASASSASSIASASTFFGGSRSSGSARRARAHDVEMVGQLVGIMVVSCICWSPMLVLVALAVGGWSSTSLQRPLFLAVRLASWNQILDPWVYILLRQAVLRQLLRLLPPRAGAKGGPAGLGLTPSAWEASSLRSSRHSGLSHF

[6] = Aqueous solubility in 50 mM PSB buffer at pH 7.4 by HPLC analysis; assay type: physicochemical
How it was run: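 Samples were stirred overnight in 50 mM PSB buffer, pH 7.4, then filtered. Concentration was measured by HPLC against a 5-point standard curve, giving thermodynamic solubility.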

[7] = biological target: Prostaglandin F2-alpha receptor (Homo sapiens, UniProt P43088); test: Binding affinity to human FP receptor by radioligand binding assay
Homo sapiens [8] = organism: Homo sapiens; test: Selectivity of human FP receptor over human EP3 receptor
[9] = biological target: T3, Prostaglandin E2 receptor EP2 subtype (Homo sapiens, UniProt P43116); test: Binding affinity to human EP2 receptor by radioligand binding assay
[10] = Metabolic stability in monkey liver microsomes after 30 mins; assay type: ADME, Macaca mulatta, Microsome; details: rhesus monkey, read-out: Stability; how it was run: as §1
Homo sapiens [11] = organism: Homo sapiens; test: Selectivity of human EP2 receptor over human EP3 receptor
[12] = Metabolic stability in human liver microsomes after 30 mins; assay type: ADME, Microsome; details: read-out: Stability; how it was run: as §1
[13] = biological target: T1, Prostaglandin E2 receptor EP3 subtype; test: Displacement of [3H]PGE2 from human EP3 receptor
How it was run: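 Displacement of [3H]-PGE2 from human EP3 receptor membrane preparations was run in buffer. IC50 values come from at least three experiments each.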

[14] = biological target: T4, Prostaglandin E2 receptor EP3 subtype (Homo sapiens) (UniProt P43115); test: Ratio of IC50 for human EP3 receptor in presence of 10% human serum to IC50 for human EP3 receptor in buffer
T4 sequence (whole entry): T1 sequence (P43115 whole entry)
How it was run: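 Displacement of [3H]-PGE2 from human EP3 membrane preparations was run both with 10% human serum and in buffer alone. Fold-shift is IC50 with serum divided by IC50 in buffer.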

[15] = Metabolic stability in dog liver microsomes after 30 mins; assay type: ADME, Canis lupus familiaris, Microsome; details: read-out: Stability; how it was run: as §1
[16] = biological target: Prostaglandin E2 receptor EP4 subtype (Homo sapiens, UniProt P35408); test: Binding affinity to human EP4 receptor by radioligand binding assay
[17] = biological target: T3, Prostaglandin E2 receptor EP2 subtype; test: Binding affinity to human EP2 receptor at 20 uM by radioligand binding assay
[18] = biological target: T5, Prostaglandin E2 receptor EP1 subtype (Homo sapiens, UniProt P34995); test: Binding affinity to human EP1 receptor by radioligand binding assay
T5 sequence (P34995 whole entry): T2 sequence (whole entry)

Chain of Prostaglandin F2-alpha receptor (P43088 whole entry): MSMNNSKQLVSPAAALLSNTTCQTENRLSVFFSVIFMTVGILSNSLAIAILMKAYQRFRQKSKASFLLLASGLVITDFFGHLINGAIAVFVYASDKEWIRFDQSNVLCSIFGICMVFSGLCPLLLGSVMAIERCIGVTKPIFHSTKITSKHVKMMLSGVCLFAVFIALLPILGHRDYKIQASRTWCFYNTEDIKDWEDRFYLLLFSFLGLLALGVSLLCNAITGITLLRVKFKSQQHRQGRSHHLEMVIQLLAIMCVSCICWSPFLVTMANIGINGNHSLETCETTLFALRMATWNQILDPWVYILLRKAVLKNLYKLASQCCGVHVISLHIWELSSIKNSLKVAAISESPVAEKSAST
T3 sequence (P43116 whole entry): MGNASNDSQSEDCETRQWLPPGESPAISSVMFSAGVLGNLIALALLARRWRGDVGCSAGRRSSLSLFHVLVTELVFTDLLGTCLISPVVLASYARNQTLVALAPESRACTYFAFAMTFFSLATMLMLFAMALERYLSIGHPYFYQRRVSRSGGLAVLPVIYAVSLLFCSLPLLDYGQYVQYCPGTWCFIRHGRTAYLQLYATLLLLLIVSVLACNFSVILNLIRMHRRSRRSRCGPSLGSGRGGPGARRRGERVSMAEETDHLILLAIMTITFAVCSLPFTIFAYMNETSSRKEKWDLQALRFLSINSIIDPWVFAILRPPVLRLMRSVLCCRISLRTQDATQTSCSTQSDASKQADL
Chain of Prostaglandin E2 receptor EP4 subtype (P35408 whole entry): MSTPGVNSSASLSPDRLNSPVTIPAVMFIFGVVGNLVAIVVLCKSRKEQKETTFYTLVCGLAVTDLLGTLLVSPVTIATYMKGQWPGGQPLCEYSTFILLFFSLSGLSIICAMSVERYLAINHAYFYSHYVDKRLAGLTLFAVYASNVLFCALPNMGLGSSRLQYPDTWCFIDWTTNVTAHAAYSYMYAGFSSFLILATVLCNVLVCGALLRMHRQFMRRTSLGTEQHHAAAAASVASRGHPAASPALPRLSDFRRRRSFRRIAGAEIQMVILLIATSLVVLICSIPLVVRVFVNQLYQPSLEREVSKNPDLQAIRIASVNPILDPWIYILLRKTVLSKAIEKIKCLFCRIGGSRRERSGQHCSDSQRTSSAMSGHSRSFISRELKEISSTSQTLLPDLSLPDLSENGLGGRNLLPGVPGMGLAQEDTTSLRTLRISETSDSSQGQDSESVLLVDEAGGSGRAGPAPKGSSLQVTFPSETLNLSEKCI

| remaining at 0.5 h [1] [%] | IC50 [2] [µM] | Selectivity ratio (Homo sapiens [3]) | Selectivity ratio (Homo sapiens [4]) | Activity [5] | solubility [6] [µg/mL] | IC50 [7] [µM] | Selectivity ratio (Homo sapiens [8]) | IC50 [9] [µM] | remaining at 0.5 h [10] [%] | Selectivity ratio (Homo sapiens [11]) | remaining at 0.5 h [12] [%] | IC50 [13] [µM] | fold change (FC) [14] | remaining at 0.5 h [15] [%] | IC50 [16] [µM] | Activity [17] | IC50 [18] [µM] | Compound |
| --- | --- | --- | --- | --- | --- | --- | --- | --- | --- | --- | --- | --- | --- | --- | --- | --- | --- | --- |
| 89 | 0.0035 | > 1000 | > 1000 | inactive | > 3000 | 3.8 | > 1000 | 13.9 | 54 | > 1000 | 75 | 0.0077 | 9.3 | 87 | 6.2 |  |  | CC12CCCC(/C=C/C(=O)NS(=O)(=O)c3cc(F)c(F)cc3F)=C1N(Cc1ccc(F)c(F)c1)C(=O)C2 (stereo not given) |
| 82 |  | > 1000 | > 1000 | inactive |  | 16.4 | > 1000 | 2.3 |  | > 1000 | 79 | 0.0094 | 3.2 |  | 7.7 |  |  | CC12CCCC(/C=C/C(=O)NS(=O)(=O)c3ccc(F)c(F)c3)=C1N(Cc1ccc(F)c(F)c1)C(=O)C2 (stereo not given) |
| 42 |  | > 1000 | > 1000 |  |  | 6.4 | > 1000 |  |  | > 1000 | 76 | 0.0129 | 4.2 |  | 7.5 | inactive | 1.4 | COc1cccc(CN2C(=O)CC3(C)CCCC(/C=C/C(=O)NS(=O)(=O)c4ccc(F)c(F)c4)=C23)c1 (stereo not given) |
